Results as given in the EternaBench riboswitch data.

Test system: MS2 coat protein
Experiment: apparent Kd, MS2 coat protein; higher = weaker binding; RNA-MaP array; FMN 200 µM where present
Outline: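 Each design was made on Illumina sequencing-chip clusters by stalled E. coli RNA polymerase and titrated with SNAP-549-labelled MS2 coat protein from 0.7 or 1.5 nM, doubling to 3 µM, in the absence and then the presence of constant ligand. The buffer was 100 mM Tris-HCl pH 7.5, 80 mM KCl, 4 mM MgCl2, BSA, DTT, yeast tRNA and Tween-20. The apparent Kd is the median of filtered per-cluster fits of binding curves, with green signal normalised to red-channel RNA signal and control-cluster median Fmax.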

[1] = ligand present: flavin mononucleotide, designed as: OFF switch for flavin mononucleotide
[2] = designed as: OFF switch for flavin mononucleotide, no ligand
[3] = designed as: ON switch for flavin mononucleotide, no ligand
[4] = ligand present: flavin mononucleotide, designed as: ON switch for flavin mononucleotide

Sequence	apparent Kd [1] [nM]	apparent Kd [2] [nM]	apparent Kd [3] [nM]	apparent Kd [4] [nM]
UUAGGAUCAGGAUAUGAUGUUUUAAACAUGAGGAUCACCCAUGUAGAUCCUGAUUCAACAUCAGAAGGGAUAAUUU	21.5			
CUCCUCCUGGUCAGGAUAUGAGCUUUAUCGGAUAUUCAGAAGGGACAUGAGGAUCACCCAUGUAACGUCGCUGG	17.2	14.8		
CAGUACUGAGGAUAUACAUGAGGAUCACCCAUGUGUUCCUUGUAGGAUAUGCGCAAAAGUAGAAGGCAGAAGGACAUGUGCCUA	6.45	7.48		
AGGAGGUCAGGAUAUGCUGCUCGUCACUUGCGUGAUGAGUAGCAGAAGGGACAUGAGGAUCACCCAUGUAAAUA	86.7	48.7		
UUGGCAACGUAGAAGGGUGACAUGAGGAUCACCCAUGUGCCGAUAUUUCUCGAGAUAUGUCGGCCACAGGAUAUACGUGCCAUC			32.3	57.9
CGUAGGAUCCAGAAGGCAUGAACAUGAGGAUCACCCAUGUUAAAAUACAUGAGGAUAUGGAUCCUACGAAAAGUGCGAAAGCAC			5.75	4.99
UCCCUGUGAGGAUAUCUCUUUGAGUGCGGCGAAUUCAGGUGGGAGAAGGCACAUGAGGAUCACCCAUGUAUUGC	73	40.2		
AGUCGGAGCAGAGGAUAUACAUGAGGAUCACCCAUGUAAUUAAGUGAAGCCUGGAAACAGGCAAUGUAGAAGGCUGCUCCGACA	51.7	9.44		
ACUGGUCGAGGAUAUACAUGAGGAUCACCCAUGUGAUUAGCAGUCCUCGGACUGCAAUGUAGAAGGCGACCAGU	842	370		
CCGGAAAUGCAGGAUAUCGUAUCGGAUACGAUACGAGAAGGGUAUACAUGAGGAUCACCCAUGUGUCCUGCCGG	40.6	42.5		
UAUAUAUAGUAAGGAUAUGUAUAUAUUUCAUAAACAGAAGGUACUGACAUGAGGAUCACCCAUGUUUUAGUGUGGGCAUGUAGA	83.8	60.1		
UGACACAUGAGGGUCUCCCUUGACAUGAGGAUCACCCAUGUGCAGGAUAUACGUGUGAUGGUAUAGUAGAAGGGCACUCUAUGU	40.5	30.6		
GUAGAGUAAGGAUAUGCAGAAUAGGAUAGAAUGGAUAGAAUGCAGAAGGUACAUGAGGAUCACCCAUGUAAUGU	21.6	19.8		
GGAGCACAUAUUAACAUGAGGAUCACCCAUGUCAAAAGACAUGAGGAUAUGGAUCCGAAAAGGAUCCAGAAGGCAUGGUGCUCC			268	14.3
UGUCGGAGCAGAGGAUAUUACAUGAGGAUCACCCAUGUAUCAACCAAUAGCUGGAAACAGCAAUGUAAGAAGGCUGCUCCGACA	19.8	7.54		
AUGGUCAUGUUAGGAUAUGACGCGCUGUACGCAUCAGAAGGAACAUGAGGAUCACCCAUGUAUAGAGUAAUGUCGCUUACUCUC	187	47.9		
UGGUACUAGGGAGGAUAUGGGAAGAUACAUGAGGAUCACCCAUGUUUAAGAAUGCCGAGAGGCAACAAGAAGGCCCUAGUACCU			532	98.9
CCGGUAUAGGAGGAUAUAGGAGUCGAUAGACACCUAGAAGGCCUGACAUGAGGAUCACCCAUGUGUCCUUCCGG	55.8	19.6		
UGUUACUAGUAAGGAUAUACUUGCGAUAAGCUUGUAGAAGGUACAGUCUUUUGUAUAACACGUUUACAUGAGGAUCACCCAUGU			6.94	6.01

Sequence	apparent Kd [1] [nM]	apparent Kd [2] [nM]	apparent Kd [3] [nM]	apparent Kd [4] [nM]
AAUAUAAAGCAGAAGGCCUUAUUACAUGAGGAUCACCCAUGUAAUCGUGGGAGGAUAUGCAUGAUACAAGUACGUUUGGUAGGA			8.76	5.22
AAAAAAUAAGGAUAUACAUUUCGGGAAAUUUUUACAAAAAAACAUGAGGAUCACCCAUGUAGAAGGUAUAAAAA	20.1	23.2		
AUAAUUUUAUAUAUCAUUUUAAUCAGAAGGCAUAACAUGAGGAUCACCCAUGUAAAUUAAUGUUAUGAGGAUAUGAUUUGGUUA	147	26.1		
GUUGCACAAGUUAACAUGAGGAUCACCCAUGUCAAAAGACAUGAGGAUAUGGAUCUGAAGAAGAUCCAGAAGGCAUAAUGCUAA			796	117
CGUGACUCAGGAUAUCUAUUAUGUCACAUGAGGAUCACCCAUGUCCAGCGAAAGCUGGAGGGAGAAGGGAGUCACG	34.9	97.9		
ACACAUGAGGAUCACCCAUGUAGCUGGCGUCUGCGCCAGCCACAGGAUAUACGGCAAAACAAACCGUAGAAGGGUGAUAAACAC			80.1	31.8
GGUCUGAUAUGAGGAUAUGCUCAGGAAUACUGAGCAGAAGGCAUGUGAAUACAUGAGGAUCACCCAUGUGAUCAAUACAGACCA			140	26
GUCGUGUUAGGAUAUGGCAACGGCUACGAAAGUAGUUGUUGUUAGAAGGAACAUGAGGAUCACCCAUGUAUGAC	101	38		
AGUUGGCGAGGAUAUACAUGAGGAUCACCCAUGUGGUCCUGCGAUGGUGUCGCCCUUUGUAGAAGGCGCGGGUC	28.1	35		
GUGAGUAGUCAGGAUAUGCUGUACAAAAGUACAGCAGAAGGGAUUACAUGAGGAUCACCCAUGUUAUCUUCAUG	510	185		
AAAAAACAUGAGGAUCACCCAUGUAAGGAUAUGACUUAAAUAAAGAAAGAAGAAAUAGUCAGAAGGUACAAAUA	51.1	45.3		
AUCAGCUCAUCAGGAUAUACGUCACUGCGUCAGCAGUGUGGUAAGAUCACAUGAGGAUCACCCAUGUAGAAGGGACGAGCUGAU	243	13.7		
UGGUUUGGGCUAGAUGCACAGACAUGAGGAUCACCCAUGUCUGAGGAUAUGCGUCAACAUAGGCAGCAGAAGGCAGACAUUCGC	30.5	16.8		
ACAUGAGGAUCACCCAUGUUCACAUAGGAUAUUGAUUAUAUUGGUUUUUGAAUAGUAAUUAACCUCAAGAAGGAUGCCUGAUCU			11.6	9.34
GUGAGGUCAGGAUAUGCAUGGCGGGACUUGCGUCGUGGCGUGGAGAAGGGACAUGAGGAUCACCCAUGUGGAGU	49.5	87.6		
AAAAAGCGAGGAUAUACAAAAGAGCGAAAGCUCAAAAGGAAACAUGAGGAUCACCCAUGUAGAAGGCGCAAGAA	20.3	21.7		
CAAUAUAACACAGGAUAUGUCUCGUUUACAUGAGGAUCACCCAUGUCCGAAACAGAAGGGUGACCUGAUAUAGGACGUUAGGUG			367	138
CGCGGUACUUAGGUACCACACAUGAGGAUCACCCAUGUAUCACAGGAUAUGCAUGAUAUAUUCAGGCAGAAGGGUGAUCUUACC			37.8	99.4
UAAGUUUUGGUAGGAUAUACUUUAAAUUUCUCUAUCCAUACAUGAGGAUCACCCAUGUUUACAUUGUAGAAGGACCACUAUGUU	19.7	24.6		

Sequence	apparent Kd [1] [nM]	apparent Kd [2] [nM]	apparent Kd [3] [nM]	apparent Kd [4] [nM]
CGCUAGUCAGGAUAUACGAACAUGUCACCAGACGUGAAGGGACAUGAGGAUCACCCAUGUAGAAGGGACUAGCA	267	90.5		
CGCUACGUUUCGUAGCAGUGUCAUCGAGAAGGCCCUGACAUGAGGAUCACCCAUGUUAAAACAUGGGAGGAUAUCGAUGAUACA			11.7	4.87
AAUAAACACACAGGAUAUAGCAUCGUCGUUGCGAACUUAGCGACGACGAUGCUAGAAGGGUGAACACAUGAGGAUCACCCAUGU				38.4
GUAGCAUUCUGAGGAUAUUCAUACCGGAAACGGACAUGAGGAUCACCCAUGUGGCGAAAGCCUUGGGAGAAGGCAGUAUGCUAC			740	27.4
UGAUAGGACACAGGAUAUACGUCCUAGAGAUACUAGGAAAGUUUCCUCACAUGAGGAUCACCCAUGUAGAAGGGUGUCCUAUCU	222	9.93		
ACAAAGUGAGGAUAUGCUAUCGUACAUUAUUGUUAUCGUUUGCAGAAGGCACAUGAGGAUCACCCAUGUAAGAA	30.5	29.4		
CGGACGUCAGGAUAUCUGAUGUCUAACUUCGGUUAGACAUCAGAGAAGGGACAUGAGGAUCACCCAUGUCCGAG	16.9	22.2		
AUUAUUAUAUUAUACAUGAGGAUCACCCAUGUUAUAAGUCAUGAGGAUAUGGUUUUGUAGAUUUUCCAGAAGGCAUUUAACUUA			13.3	7.8
UUUUAACAUGAGGAUCACCCAUGUGAGGAUAUCGAAAUUUAUAUUAAUAUUUUUAAAACGAGAAGGCACAUUUU	84.8	61.3		
CCUCGCUGUUAGAAGGCACCUUCGGCUUUGGCUUUUGGAGUUGGGCGAUGGUGAGGAUAUAACAUGAGGAUCACCCAUGUUCAA	65.1			
GCUGUCGUAUGAGGAUAUGGUCAGCUUUGCUGACCAGAAGGCAUGUCAAUAGACAUGAGGAUCACCCAUGUAGUAAAGACAGCA			402	39
CGAUAUUAUGCAGGAUAUCUAUCUUGAAUGAGGAGAGAAGGGCAUAGGGAGACAUAAGCCUUAUUACAUGAGGAUCACCCAUGU	9.38	11.2		
AUAGAAGACUAGAAGGACCUAGCUGUAUACCGUCGAGGUAUAUAGCUAGGUAGGAUAUGGGACAUGAGGAUCACCCAUGUCUUG			8.58	7.58
AAUUUAAGAUGAGGAUAUUGACAUGAGGAUCACCCAUGUAUUUGGGAAUGUUUACUGAAUUCUUACAAGAAGGUAUACGAACUU	138	185		
UGCCAUUACAUGAGGAUCACCCAUGUUCGCUAUGCGGGCUCGCAGGAUAUCCUCGCAGAUAAAGAGGAGAAGGGUGAUCCCGAC			48	28.9
AGUUAAUAUCGAGGAUAUCCUCAUCUACAUGAGGAUCACCCAUGUAAGCAUGGAGAAGGCGAUAUUAACAGCAUGUUACAUGCA			112	10.5
CAGGUAUAAGGAUAUACAUAGAUACAGACACAUGUUCAAGUACAUGAGGAUCACCCAUGUAGAAGGUAUAUAUG	25.6	28.8		
GCACUUAGAGAGGUACCGUUACGAACAUGAGGAUCACCCAUGUAGGAUAUGCUAAUAGUAUUGAAGCAGAAGGACACUAAGUGC	30.4	7.21		
